Experimental data from PubChem BioAssay.
Inconclusive results are not listed.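 How the source made its calls, unless noted: active means RAM network inhibition above 8.4% in each of two replicates, 3 SD over the compound average; inconclusive means above 8.4% inhibition in only one replicate; inactive means 8.4% inhibition or less in each replicate.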

Assays:
[1] = S. cerevisiae growth inhibition in permissive medium (OD615), pilot counter-assay for S. cerevisiae lifespan shortening project, permissive growth control (AID 705;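 active means growth inhibition above 25% in both replicates, a cutoff set 3 SD above the mean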); settings: OD615, 24 h, at 10 µM, active compounds read high
Summary of the method: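 Timing: 24 h exposure, 30 °C / Material: Saccharomyces cerevisiae strain carrying genetically modified DeaD replicative-lifespan system / Signal: OD at 615 nm / Compound: 10 µM single dose, 0.25% DMSO / Medium: SC raffinose/galactose permissive medium / Evaluation: reduction in yeast growth (OD615)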

[2] = S. cerevisiae growth inhibition in restrictive medium, OD615, pilot screen, restrictive growth control, yeast lifespan reduction project (AID 706;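 active means growth inhibition above a set limit, 3 SD over mean compound inhibition, in both replicates, cut at about 43% in these data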;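 further: modified DeaD lifespan yeast strain shifted to restrictive glucose medium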); settings: OD615, 48 h, at 10 µM, active compounds read high
Summary of the method: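 System: Engineered S. cerevisiae DeaD strain | Detection: OD615 | Buffer or medium: CSMM-D glucose medium | Doses: 10 µM compound, 0.25% DMSO | Timing: 4 h pre-growth plus 48 h compound exposure, 30 °C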

[3] = doxorubicin toxicity protection in MRP-1 cells – H69AR cells, CellTiter-Glo, duplicate, MRP-1 activator project, pilot screen (AID 807;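 active means viability increase at or above a cutoff of the median across tested compounds plus 3 SD, cut at about 8.5% in these data, passing the limit was not always enough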;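 further: compound pretreatment 18-22 h then 72 h combined with doxorubicin; 0% = doxorubicin alone and 100% = vehicle without doxorubicin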); settings: H69AR viability with doxorubicin, CellTiter-Glo luminescence; at 10 µM; active compounds read high
[4] = viability of HCT116 without oncogenic beta-catenin – human colon tumor cells, pilot screen (AID 823;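 active means cell viability at or below a set limit in both duplicate runs, the limit being the all-compound median minus 4 SD, cut at about 23% in these data, passing the limit was not always enough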;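 further: 0% = wells killed by 20 µM Hyamine and 100% = untreated DMSO cell wells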); settings: HCT116 beta-catenin knockout viability, CellTiter-Glo, 60 h; at 10 µM; active compounds read low
[5] = viability of PTEN-null HCT116 cells – cell-based, HCT116 clonal line, CellTiter-Glo, pilot screen (AID 824;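 active means viability at or below 27.92% in each of two runs, the all-compound median minus 4 SD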;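 further: 0% = 20 µM Hyamine control and 100% = vehicle cell control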); settings: HCT116 PTEN-deleted viability, 60 h, at 10 µM, active compounds read low
[6] = RAM pathway blockade in budding yeast – dse1pr::URA3 reporter, 5-FOA selection, pilot screen (AID 869;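 active means inhibition over a set limit, the all-compound mean plus 3 SD, in both replicate runs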;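 further: 0% = DMSO wells with no growth and 100% = 10 µM 1-NA-PP1 with full growth; RAM network block rescues cells from 5-FOA so hits raise OD615 growth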); settings: S. cerevisiae dse1pr::URA3 5-FOA growth, OD615, 2 d; at 10 µM; active compounds read high; strain carries analog-sensitive mutant Cbk1 kinase
[7] = RAM signaling pathway blockade in yeast – S. cerevisiae, Pdr1DBD-CYC8 efflux-inhibited sensitized strain, primary screen (AID 1298);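 further: 0% = DMSO untreated cells without growth and 100% = 10 µM 1-NA-PP1 full growth; higher means more yeast growth rescued from 5-FOA killing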; settings: S. cerevisiae cbk1-as DSE1-URA3 strain, 5-FOA growth OD615, 2 d; at 50 µM; active compounds read high

O=C(NCc1cccnc1)c1cnn2ccccc12
inactive: growth inhibition [1] -7.88% | growth inhibition [2] -0.235% | viability increase [3] -1.28% | viability [4] 106% | viability [5] 90.9% | inhibition [6] 1.62% | RAM network inhibition [7] 0.38%

O=C(CN1CCN(Cc2ccccc2F)C1=O)NCCN1CCOCC1
inactive: growth inhibition [1] -2.78% | growth inhibition [2] 5.44% | viability increase [3] -0.58% | viability [4] 109% | viability [5] 99.5% | inhibition [6] 1.27% | RAM network inhibition [7] 1.5%

O=C(Nc1cccnc1)c1ccccc1F
inactive: growth inhibition [1] -7.93% | growth inhibition [2] 4.54% | viability increase [3] -0.03% | viability [4] 103% | viability [5] 103% | inhibition [6] 0.88% | RAM network inhibition [7] 2.95%

N#Cc1nc(-c2ccccc2Cl)oc1NCC1CCCO1 (stereo unspecified)
inactive: growth inhibition [1] -2.88% | growth inhibition [2] 8.84% | viability increase [3] 0.31% | viability [4] 91.1% | viability [5] 86.8% | inhibition [6] 1.48% | RAM network inhibition [7] 1.33%

COCCOC(=O)c1c(C)oc2ccc(OCC=C(C)C)cc12
inactive: growth inhibition [1] -0.275% | growth inhibition [2] -6.21% | viability increase [3] 3.27% | viability [4] 97.8% | viability [5] 95% | inhibition [6] 0.175% | RAM network inhibition [7] 4.81%

O=C1c2oc3ccc(F)cc3c(=O)c2C(c2cccc(O)c2)N1CCCN1CCOCC1 (stereo unspecified)
inactive: growth inhibition [1] -6.24% | growth inhibition [2] -8.16% | viability increase [3] 0.39% | viability [4] 99% | viability [5] 96.2% | inhibition [6] 0.63% | RAM network inhibition [7] 0.27%

CCOC(=O)c1nnn(-c2nonc2N)c1-c1ccccc1
inactive: growth inhibition [1] -8.1% | growth inhibition [2] 7.27% | viability increase [3] -0.46% | viability [4] 98.7% | viability [5] 103% | inhibition [6] 2.83% | RAM network inhibition [7] 5.09%

CSC1=NCCN1C(=O)C(C)(C)Oc1ccc(Cl)cc1
inactive: growth inhibition [1] 7.64% | growth inhibition [2] 4.49% | viability increase [3] -4.07% | viability [4] 91.2% | viability [5] 84.7% | inhibition [6] 0.3% | RAM network inhibition [7] -0.37%

O=C1c2cccc3cccc(c23)C(=O)N1c1nccs1
inactive: growth inhibition [1] -1.67% | growth inhibition [2] 0% | viability increase [3] 0.23% | viability [4] 104% | viability [5] 106% | inhibition [6] 1.98% | RAM network inhibition [7] 6.64%

CC(C)(C)c1ccc(OCC(=O)N2CCN(C=O)CC2)cc1
inactive: growth inhibition [1] -6.68% | growth inhibition [2] -10.2% | viability increase [3] -2.64% | viability [4] 98.1% | viability [5] 100% | inhibition [6] 1.25% | RAM network inhibition [7] 0.67%

Cc1cc(C(=O)N2CCN(C(c3ccccc3)c3ccccc3)CC2)on1
inactive: growth inhibition [1] -11.2% | growth inhibition [2] -5.41% | viability increase [3] 0.42% | viability [4] 89.7% | viability [5] 76.7% | inhibition [6] 2.04% | RAM network inhibition [7] 3.7%

Cc1cc(Nc2ccccc2Br)n2nc(C)nc2n1
inactive: growth inhibition [1] -3.05% | growth inhibition [2] -13.3% | viability increase [3] -2.64% | viability [4] 107% | viability [5] 98.2% | inhibition [6] 1.9% | RAM network inhibition [7] -1.82%

O=S(=O)(NC1CCCCC1)c1cccc(-c2nnc(-c3ccccc3)o2)c1
inactive: growth inhibition [1] -12.2% | growth inhibition [2] -20.6% | viability increase [3] 0.12% | viability [4] 88.7% | viability [5] 81.2% | inhibition [6] 0.285% | RAM network inhibition [7] 3.44%

Cc1ccc2oc3c(c(=O)c2c1)C(c1cccc(Cl)c1)N(CCCN1CCOCC1)C3=O (stereo unspecified)
inactive: growth inhibition [1] -0.165% | growth inhibition [2] 2.74% | viability increase [3] -3.81% | viability [4] 76.8% | viability [5] 79% | inhibition [6] 0.735% | RAM network inhibition [7] 2.4%

COc1ccc(C(c2sc3nc(C)nn3c2O)N2CCC(C(N)=O)CC2)cc1OC (stereo unspecified)
inactive: growth inhibition [1] -11.7% | growth inhibition [2] -16.2% | viability increase [3] -0.96% | viability [4] 99.7% | viability [5] 96.2% | inhibition [6] 1.54% | RAM network inhibition [7] 3.49%

COc1ccc(C2C(C(=O)c3ccco3)=C(O)C(=O)N2CCc2ccccc2)cc1OC (stereo unspecified)
inactive: growth inhibition [1] -12.1% | growth inhibition [2] 7.54% | viability increase [3] -1.95% | viability [4] 101% | viability [5] 92.5% | inhibition [6] 5.36% | RAM network inhibition [7] 4.36%

CC(C)N(C(=O)COc1ccc(Br)cc1Cl)C(C)C
inactive: growth inhibition [1] -6.94% | growth inhibition [2] -12.8% | viability increase [3] 0.81% | viability [4] 76.5% | viability [5] 83.1% | inhibition [6] 1.12% | RAM network inhibition [7] 0.74%

CC1CCCCN1CCn1cnc2c([nH]c3ccccc32)c1=O (stereo unspecified)
inactive: growth inhibition [1] -2.21% | growth inhibition [2] 5.29% | viability increase [3] -4.17% | viability [4] 88.1% | viability [5] 87.4% | inhibition [6] -0.135% | RAM network inhibition [7] 4.11%
